Measured values as given in ChEMBL document CHEMBL2010685, “Synthesis and biological evaluation of novel bifendate derivatives bearing 6,7-dihydro-dibenzo[c,e]azepine scaffold as potent P-glycoprotein inhibitors” (Eur J Med Chem, 2012).
Calls of active or inactive are those of the source. The rule behind the calls is not given here.

Experiments:
[1] = Cytotoxicity against human K562/A02 cells expressing p-glycoprotein after 72 hrs by MTS assay; assay type: functional, cell-based; details: K562/A02, 72 h
How it was run: (§1)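 K562 and K562/A02 cells (1 × 10⁴/well) seeded in RPMI-1640 and incubated 24 h. Exponentially growing cells then exposed to various compound concentrations for 72 h at 37 °C (5% CO₂, 95% humidity). MTS added for 3 h more, absorbance read at 490 nm. IC₅₀ from dose-response curves, mean of triplicate experiments.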

K562 [2] = assay: Cytotoxicity against human K562 cells after 72 hrs by MTS assay; assay type: functional, cell-based; details: K562, 72 h; how it was run: as §1
K562 [3] = assay: Ratio of IC50 for human K562/A02 cells expressing p-glycoprotein to IC50 for human K562 cells; assay type: functional
[4] = target: T1, ATP-dependent translocase ABCB1 (Homo sapiens, UniProt P08183); assay: Inhibition of p-glycoprotein in human K562/A02 cells assessed as accumulation of adriamycin by flow cytometry; assay type: cell-based
T1 sequence (P08183 whole entry): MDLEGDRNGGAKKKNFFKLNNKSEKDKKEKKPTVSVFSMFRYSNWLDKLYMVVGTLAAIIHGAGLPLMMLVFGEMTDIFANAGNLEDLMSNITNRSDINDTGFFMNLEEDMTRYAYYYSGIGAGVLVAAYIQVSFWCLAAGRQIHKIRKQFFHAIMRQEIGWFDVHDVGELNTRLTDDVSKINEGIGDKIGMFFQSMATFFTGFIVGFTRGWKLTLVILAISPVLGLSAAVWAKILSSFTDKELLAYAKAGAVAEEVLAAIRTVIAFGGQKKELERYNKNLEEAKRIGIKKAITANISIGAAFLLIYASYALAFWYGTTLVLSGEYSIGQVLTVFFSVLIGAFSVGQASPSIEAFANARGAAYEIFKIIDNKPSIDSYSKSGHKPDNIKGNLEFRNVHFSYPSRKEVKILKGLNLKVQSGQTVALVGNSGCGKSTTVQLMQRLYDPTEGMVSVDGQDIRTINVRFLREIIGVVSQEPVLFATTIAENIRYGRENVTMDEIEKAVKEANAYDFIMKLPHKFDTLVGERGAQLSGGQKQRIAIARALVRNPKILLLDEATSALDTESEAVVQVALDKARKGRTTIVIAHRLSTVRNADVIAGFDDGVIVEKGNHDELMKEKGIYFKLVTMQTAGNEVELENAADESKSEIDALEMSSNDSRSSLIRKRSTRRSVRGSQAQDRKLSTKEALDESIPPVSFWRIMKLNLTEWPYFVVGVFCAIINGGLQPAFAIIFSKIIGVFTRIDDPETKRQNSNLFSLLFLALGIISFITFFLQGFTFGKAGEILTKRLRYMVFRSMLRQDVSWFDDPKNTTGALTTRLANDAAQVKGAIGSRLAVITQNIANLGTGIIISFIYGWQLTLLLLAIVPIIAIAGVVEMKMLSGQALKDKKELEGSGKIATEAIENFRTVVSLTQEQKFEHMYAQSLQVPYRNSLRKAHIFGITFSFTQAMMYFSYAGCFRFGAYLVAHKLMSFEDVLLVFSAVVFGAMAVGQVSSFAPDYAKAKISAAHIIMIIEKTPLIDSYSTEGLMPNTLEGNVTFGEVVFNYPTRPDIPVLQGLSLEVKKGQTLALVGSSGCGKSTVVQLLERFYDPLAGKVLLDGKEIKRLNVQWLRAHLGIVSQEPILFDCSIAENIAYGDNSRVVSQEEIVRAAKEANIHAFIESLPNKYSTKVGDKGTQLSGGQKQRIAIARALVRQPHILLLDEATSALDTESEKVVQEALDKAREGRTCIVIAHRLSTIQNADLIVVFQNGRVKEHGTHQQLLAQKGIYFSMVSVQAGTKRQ
How it was run: (§2)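 Rh123 or adriamycin (0.5) then added for 30 min. Stopped with ice-cold PBS and centrifugation, washed three times in ice-cold PBS, analysed by flow cytometry. Fluorescence expressed as fold of 0.1% DMSO control; three independent experiments.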

K562 [5] = assay: Cytotoxicity against human K562 cells assessed as cell killing at 5 uM after 72 hrs by MTS assay; assay type: cell-based; details: k562, 72 h
K562/A02 [6] = assay: Reversal of p-glycoprotein-mediated multidrug-resistant in human K562/A02 cells assessed as increase of adriamycin-induced cytotoxic effect at 2.5 uM after 72 hrs by MTS assay; assay type: cell-based
How it was run: (§3)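 Viability by MTS assay. Survival rate expressed as percent growth relative to untreated control, mean ± S.D. of three independent experiments.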

[7] = Cytotoxicity against human K562/A02 cells expressing p-glycoprotein assessed as cell killing at 5 uM after 72 hrs by MTS assay; assay type: cell-based; details: k562/a02, 72 h
[8] = target: T1, ATP-dependent translocase ABCB1; assay: Inhibition of p-glycoprotein-mediated rhodamine 123 efflux in human K562/A02 cells after 60 mins by fluorescence microscopic analysis; assay type: cell-based; details: k562/a02, 1 h
[9] = target: T1, ATP-dependent translocase ABCB1; assay: Inhibition of p-glycoprotein mRNA expression in human K562/A02 cells at 5 uM after 72 hrs by RT-PCR analysis; assay type: functional, cell-based; details: k562/a02, 72 h
K562/A02 [10] = assay: Reversal of p-glycoprotein-mediated multidrug-resistant in human K562/A02 cells assessed as increase of adriamycin-induced cytotoxic effect after 72 hrs by MTS assay; assay type: cell-based; how it was run: as §3
[11] = Reversal of p-glycoprotein-mediated multidrug-resistant in human K562/A02 cells assessed as increase of adriamycin-induced cytotoxic effect at 2.5 uM treated 24 hrs before adriamycin challenge followed by drug washout by MTS assay; assay type: cell-based
K562/A02 [12] = assay: Reversal of p-glycoprotein-mediated multidrug-resistant in human K562/A02 cells assessed as increase of adriamycin-induced cytotoxic effect at 1.25 uM after 72 hrs by MTS assay; assay type: cell-based; how it was run: as §3
[13] = Reversal of p-glycoprotein-mediated multidrug-resistant in human K562/A02 cells assessed as increase of adriamycin-induced cytotoxic effect at 2.5 uM treated for 24 hrs followed by adriamycin treated 6 hrs after drug washout by MTS assay; assay type: cell-based
[14] = Induction of ATPase activity of p-glycoprotein at 40 uM by luminescence assay relative to control
K562 [15] = assay: Potentiation of adriamycin-induced cytotoxic effect in human K562 cells assessed as cell survival rate at 1.25 to 5 uM after 72 hrs by MTS assay; assay type: functional, cell-based; how it was run: as §3
[16] = Reversal of p-glycoprotein-mediated multidrug-resistant in human K562/A02 cells assessed as increase of adriamycin-induced cytotoxic effect at 2.5 uM treated for 24 hrs followed by adriamycin treated 12 hrs after drug washout by MTS assay; assay type: cell-based
K562 [17] = assay: Induction of rhodamine 123 accumulation in human K562 cells at 0.3 to 10 uM by flow cytometry; assay type: functional, cell-based; how it was run: as §2
[18] = Reversal of p-glycoprotein-mediated multidrug-resistant in human K562/A02 cells assessed as increase of adriamycin-induced cytotoxic effect at 2.5 uM treated for 24 hrs followed by adriamycin treated 24 hrs after drug washout by MTS assay; assay type: cell-based; details: K562/A02, 24 h
K562 [19] = assay: Induction of adriamycin accumulation in human K562 cells at 0.3 to 10 uM by flow cytometry; assay type: functional, cell-based; how it was run: as §2
[20] = target: T1, ATP-dependent translocase ABCB1; assay: Inhibition of p-glycoprotein-mediated rhodamine 123 efflux in human K562/A02 cells at 2.5 uM after 60 mins by fluorescence microscopic analysis; assay type: cell-based; details: k562/a02, 1 h
[21] = target: T1, ATP-dependent translocase ABCB1; assay: Inhibition of p-glycoprotein in human K562/A02 cells assessed as accumulation of rhodamine 123 at 10 uM by flow cytometry relative to control; assay type: cell-based; details: k562/a02, 10 µM; how it was run: as §2
[22] = target: T1, ATP-dependent translocase ABCB1; assay: Inhibition of p-glycoprotein protein expression in human K562/A02 cells at 5 uM after 72 hrs by Western blot analysis; assay type: functional, cell-based; details: k562/a02, 72 h
[23] = Cytotoxicity against human K562/A02 cells expressing p-glycoprotein assessed as cell survival rate at 1.25 uM after 72 hrs by MTS assay; assay type: cell-based; details: read-out: Activity
K562/A02 [24] = assay: Reversal of p-glycoprotein-mediated multidrug-resistant in human K562/A02 cells assessed as increase of adriamycin-induced cytotoxic effect at 5 uM after 72 hrs by MTS assay; assay type: cell-based; how it was run: as §3
[25] = target: T1, ATP-dependent translocase ABCB1; assay: Inhibition of p-glycoprotein in human K562/A02 cells assessed as accumulation of rhodamine 123 by flow cytometry; assay type: cell-based; how it was run: as §2
[26] = Induction of ATPase activity of p-glycoprotein at 200 uM by luminescence assay relative to control
[27] = Reversal of p-glycoprotein-mediated multidrug-resistant in human K562/A02 cells assessed as increase of adriamycin-induced cytotoxic effect at 10 uM treated for 24 hrs followed by adriamycin treated 24 hrs after drug washout by MTS assay; details: K562/A02, 24 h
[28] = Reversal of p-glycoprotein-mediated multidrug-resistant in human K562/A02 cells assessed as increase of adriamycin-induced cytotoxic effect at 10 uM treated for 24 hrs followed by adriamycin treated 12 hrs after drug washout by MTS assay
[29] = Reversal of p-glycoprotein-mediated multidrug-resistant in human K562/A02 cells assessed as increase of adriamycin-induced cytotoxic effect at 10 uM treated for 24 hrs followed by adriamycin treated 6 hrs after drug washout by MTS assay
[30] = Reversal of p-glycoprotein-mediated multidrug-resistant in human K562/A02 cells assessed as increase of adriamycin-induced cytotoxic effect at 10 uM treated 24 hrs before adriamycin challenge followed by drug washout by MTS assay

Row | Molecule | IC50 [1] | IC50 (K562 [2]) | Activity (K562 [5]) | Activity [7] | also measured
1 | COC(=O)CN1Cc2cc(OC)c3c(c2-c2c(cc(OC)c4c2OCO4)C1)OCO3 | > 100 µM | > 100 µM |  |  | 
2 | COc1cccc2c1C(=O)c1c(O)c3c(c(O)c1C2=O)C[C@@](O)(C(=O)CO)C[C@@H]3O[C@H]1C[C@H](N)[C@H](O)[C@H](C)O1 [DOXORUBICIN] | 46.7 µM |  |  |  | Ratio IC50 (K562 [3]): 108
3 | COc1cc2c(c3c1OCO3)-c1c(cc(OC)c3c1OCO3)CN(CCc1ccc3c(c1)OCO3)C2 | 46.9 µM | 53.7 µM | 10% | 10% | inhibition (INH) [4]: Dose-dependent effect; Activity (K562/A02 [6]): 8%; inhibition (INH) [8]: Dose-dependent effect; inhibition (INH) [9]: Not Active; Activity (K562/A02 [10]): Dose-dependent effect; IC50 [11]: 1.78 µM; Activity (K562/A02 [12]): 30%; IC50 [13]: 2.47 µM; RLU [14]: 283000; Activity (K562 [15]): inactive; IC50 [16]: 5.03 µM; Activity (K562 [17]): inactive; IC50 [18]: 10.3 µM; Activity (K562 [19]): inactive; inhibition (INH) [20]: Active; fold change (FC) [21]: 11.2; inhibition (INH) [22]: Not Active; viability at 72 h, 1.25 µM [23]: 98%; Activity (K562/A02 [24]): 6%; inhibition (INH) [25]: Dose-dependent effect
4 | COc1cc2c(c3c1OCO3)-c1c(cc(OC)c3c1OCO3)CN(CCO)C2 | > 200 µM | > 200 µM | 10% | 10% | 
5 | COc1cc2c(c3c1OCO3)-c1c(cc(OC)c3c1OCO3)CN(CCc1ccccc1)C2 | 34.1 µM | 45.4 µM | 10% | 10% | Activity (K562/A02 [6]): Active; inhibition (INH) [9]: Not Active; Activity (K562 [17]): inactive; fold change (FC) [21]: 10.1; inhibition (INH) [22]: Not Active; inhibition (INH) [25]: Dose-dependent effect
6 | COc1cc2c(c3c1OCO3)-c1c(cc(OC)c3c1OCO3)CN(c1ccccc1)C2 | > 100 µM | > 100 µM |  |  | 
7 | COc1cc2c(c3c1OCO3)-c1c(cc(OC)c3c1OCO3)C(=O)N(Cc1ccccc1)C2 | 53.4 µM | 43.5 µM |  |  | 
8 | SODIUM ORTHOVANAD |  |  |  |  | RLU [26]: 282000
9 | CCCCN1Cc2cc(OC)c3c(c2-c2c(cc(OC)c4c2OCO4)C1)OCO3 | > 100 µM | 77.5 µM |  |  | 
10 | CCN1Cc2cc(OC)c3c(c2-c2c(cc(OC)c4c2OCO4)C1)OCO3 | 117 µM | 125 µM | 10% | 10% | 
11 | CCCCN1Cc2cc(OC)c3c(c2-c2c(cc(OC)c4c2OCO4)C1=O)OCO3 | 44.6 µM | 41.7 µM |  |  | 
12 | COC(=O)CN1Cc2cc(OC)c3c(c2-c2c(cc(OC)c4c2OCO4)C1=O)OCO3 | > 100 µM | > 100 µM |  |  | 
13 | COC(=O)c1cc(OC)c2c(c1-c1c(C(=O)OC)cc(OC)c3c1OCO3)OCO2 [BIFENDATE] |  |  |  |  | fold change (FC) [21]: 1.2
14 | CCCN1Cc2cc(OC)c3c(c2-c2c(cc(OC)c4c2OCO4)C1)OCO3 | 87.6 µM | 106 µM | 10% | 10% | 
15 | COc1cc2c(c3c1OCO3)-c1c(cc(OC)c3c1OCO3)CN(Cc1ccccc1)C2 | 112 µM | > 200 µM | 10% | 10% | inhibition (INH) [9]: Not Active; Activity (K562 [17]): inactive; inhibition (INH) [21]: Active; inhibition (INH) [22]: Not Active; inhibition (INH) [25]: Dose-dependent effect
16 | COc1ccc(CCN(C)CCCC(C#N)(c2ccc(OC)c(OC)c2)C(C)C)cc1OC (stereo unspecified) |  |  |  |  | IC50 [27]: 51.4 µM; inhibition (INH) [4]: Dose-dependent effect; IC50 [28]: 51.1 µM; Activity (K562 [17]): inactive; Activity (K562 [19]): inactive; IC50 [29]: 26.1 µM; IC50 [30]: 12.9 µM; Activity (K562/A02 [24]): > 50%; inhibition (INH) [25]: Dose-dependent effect
17 | COc1cc2c(c3c1OCO3)-c1c(cc(OC)c3c1OCO3)CN(C)C2 | 107 µM | 140 µM | 10% | 10% | 
18 | CCN1Cc2cc(OC)c3c(c2-c2c(cc(OC)c4c2OCO4)C1=O)OCO3 | > 100 µM | > 100 µM |  |  | 
